19 compounds from ChEMBL document CHEMBL2150889, “Azetidinyl oxadiazoles as potent mGluR5 positive allosteric modulators” (Bioorg Med Chem Lett, 2012) can be followed below.

The nature of series [1]: Ratio of drug level in brain to plasma of rat at 10 mg/kg, po after 1 hr. The conditions noted are these: brain and plasma, read-out: BPR. Set-up: dose 10 mg/kg, route oral. Type of series: ADME, organism-based. The procedure, abridged:
(§1)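 Rats got a single 10 mg/kg oral dose (n = 2 animals). Brain and plasma were sampled at 1 h. Concentrations were measured by HPLC-tandem MS and averaged values reported. Brain/plasma ratio is brain level (ng/g) divided by plasma level (ng/mL).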

The target in series [2] is T1, Metabotropic glutamate receptor 5 (Homo sapiens, UniProt P41594). The series can be described thus: Positive allosteric modulation of human mGluR5 expressed in recombinant HEK293 cells by FLIPR assay. The series is classed as cell-based. The essentials:
(§2)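 HEK293 cells recombinantly expressing human mGluR5 were seeded at 2×10^4 cells/well on poly-D-lysine. They were incubated overnight at 37 °C in glutamate/glutamine-free medium, then loaded for 1 h at 37 °C with calcium 5 dye containing 3 U/ml glutamic pyruvic transaminase and 3 mM sodium pyruvate. Calcium flux was read by FLIPR.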

A short description of series [3]: Solubility of the compound in potassium phosphate buffer after 4 hrs by UPLC analysis. Type of series: physicochemical. The procedure, abridged:
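DMSO stock of compound (300 μL) was diluted with 2 × 200 μL of 25 mM potassium phosphate buffer. The mixture was shaken on a titer plate shaker for 4 h.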

The subject of series [4] is Liver microsomes. The series can be described thus: Intrinsic clearance in human liver microsomes. Type of series: ADME, Microsome. The essentials:
(§3)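 Intrinsic clearance was determined by the Obach method. Liver blood flow was taken as 1.5 L/min for human and 20 mL/min for rat. Human values are expressed in L/min and rat values in mL/min.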
(In general: Liver microsomes are vesicles of endoplasmic reticulum, rich in cytochrome P450 enzymes.)

Series [5] is described as follows: Drug uptake in rat brain at 10 mg/kg, po after 1 hr. The settings on record: read-out: Drug uptake. The arrangement: dose 10 mg/kg, route oral. Type of series: ADME, organism-based. The essentials: as §1
Series [6] can be described thus: Plasma protein binding in human. Type of series: ADME, cell-free. The conditions noted are these: read-out: PPB (converted).
Series [7] is described as follows: Plasma protein binding in rat. The series is classed as ADME, cell-free. The settings on record: read-out: PPB (converted).
Series [8] in a line: Plasma concentration in rat at 10 mg/kg, po after 1 hr. The series is classed as ADME, organism-based. Set-up: dose 10 mg/kg, route oral. The procedure, abridged: as §1
Series [9] concerns Liver microsomes. The series can be described thus: Intrinsic clearance in rat liver microsomes. Type of series: ADME, Microsome. The procedure, abridged:
as §3

In series [10] the target is T1, Metabotropic glutamate receptor 5. The series is described as follows: Negative allosteric modulation of human mGluR5 expressed in recombinant HEK293 cells by FLIPR assay. Type of series: cell-based. The settings on record: for inhibition: concentration not given here. The procedure, abridged:
as §2

For series [11] the target is unchanged. The series can be described thus: Binding affinity to human mGluR5 expressed in recombinant HEK293 cells by radiolabeled assay. The series is classed as cell-based.
Target sequence in this assay (P41594 21-1212 limits assumed): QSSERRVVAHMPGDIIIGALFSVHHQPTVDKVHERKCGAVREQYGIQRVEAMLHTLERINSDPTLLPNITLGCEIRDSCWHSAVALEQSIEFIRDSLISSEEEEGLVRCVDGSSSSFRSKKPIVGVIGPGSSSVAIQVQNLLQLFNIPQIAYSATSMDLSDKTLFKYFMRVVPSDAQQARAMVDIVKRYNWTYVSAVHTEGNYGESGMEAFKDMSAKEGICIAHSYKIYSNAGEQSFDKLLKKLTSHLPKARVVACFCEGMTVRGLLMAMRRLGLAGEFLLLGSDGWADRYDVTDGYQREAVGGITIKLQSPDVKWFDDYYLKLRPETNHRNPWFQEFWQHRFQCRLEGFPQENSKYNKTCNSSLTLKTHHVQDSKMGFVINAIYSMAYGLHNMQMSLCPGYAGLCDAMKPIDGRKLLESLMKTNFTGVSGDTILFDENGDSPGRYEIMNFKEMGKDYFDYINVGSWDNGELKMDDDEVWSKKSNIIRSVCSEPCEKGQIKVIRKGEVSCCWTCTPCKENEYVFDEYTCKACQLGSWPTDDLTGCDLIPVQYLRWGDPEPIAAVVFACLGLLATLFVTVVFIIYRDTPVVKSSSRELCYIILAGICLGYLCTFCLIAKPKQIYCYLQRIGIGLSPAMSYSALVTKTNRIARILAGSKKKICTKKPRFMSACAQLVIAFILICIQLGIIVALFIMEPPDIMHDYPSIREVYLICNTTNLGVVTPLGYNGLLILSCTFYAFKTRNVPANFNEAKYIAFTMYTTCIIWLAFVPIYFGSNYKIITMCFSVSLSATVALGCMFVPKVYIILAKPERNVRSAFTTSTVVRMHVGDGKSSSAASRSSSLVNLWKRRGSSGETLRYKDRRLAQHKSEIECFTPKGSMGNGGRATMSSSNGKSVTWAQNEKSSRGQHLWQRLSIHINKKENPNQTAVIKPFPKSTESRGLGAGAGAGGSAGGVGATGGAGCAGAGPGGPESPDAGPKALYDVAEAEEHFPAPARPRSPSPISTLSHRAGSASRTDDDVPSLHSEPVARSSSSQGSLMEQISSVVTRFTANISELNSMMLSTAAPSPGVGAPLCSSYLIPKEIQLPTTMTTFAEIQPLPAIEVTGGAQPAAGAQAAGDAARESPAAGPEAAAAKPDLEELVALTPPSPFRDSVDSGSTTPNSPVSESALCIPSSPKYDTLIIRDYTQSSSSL

The structures appear in SMILES notation. pEC50, pIC50: −log10 of the molar value. ≈ marks a conversion by molar mass, not a printed value. Where only a bound is given, the exact number is not on record here.

One may read the pEC50 as the EC50 on a negative log10 scale, so that one unit is a factor of ten. The Emax is the size of the effect at its maximum, as opposed to the concentration needed. The term solubility denotes the concentration that dissolves in the medium under given conditions. As usually defined, the pIC50 is the IC50 on a negative log10 scale, so that one unit is a factor of ten. The term inhibition denotes the share of the control response that was lost under treatment.

With `O=C([C@H]1CC2CCC1C2)N1CC(c2nc(-c3cccc(F)c3)no2)C1` (stereo not given in full), in [1], the Kp at 1 h stood at 2.33. Further, the pEC50 in [2] was 7.14. Further, the Emax in series [2] was determined as 140%. This compound also came in with a solubility at 4 h in series [3] of 54 µM (≈ 18.4 µg/mL). Also, the CLH in the series with Liver microsomes [4] worked out at 59 L/min; in the series on Liver microsomes [9] it was 16 mL/min. Also, the concentration at 1 h is 84 ng/g in [5] and 36 ng/mL in [8]. Also, the fraction unbound in series [6] is 0.007; in [7], 0.008.

On to `O=C(c1ccc(F)cc1)N1CC(c2nc(-c3cccc(Cl)c3)no2)C1`, for which, in series [2], the pEC50 is under 5.00 and the Emax is -12%. The compound also returned a solubility at 4 h in [3] of 47 µM (≈ 16.8 µg/mL). In addition, in series [10], the pIC50 is 5.40 and the inhibition was found to be 60%.

For the compound `O=C(C1CCC(F)(F)CC1)N1CC(c2nc(-c3cccc(Cl)c3)no2)C1`, the Kp at 1 h in series [1] came out at 1.75. For the same compound, the Activity stood at 3% in series [2] and 3.8 µM in [11]. Moreover, in series [2], the pEC50 is 6.74. Besides, the Emax in series [2] amounted to 75%. The solubility at 4 h in [3] came out at 130 µM (≈ 49.6 µg/mL). The CLH was 0.9 L/min in the series with Liver microsomes [4] and 24 mL/min in the series on Liver microsomes [9]. The results for the concentration at 1 h in series [5] and in [8] were 280 ng/g and 160 ng/mL, respectively. For the same compound, the fraction unbound in series [6] is 0.013; in [7], 0.031. Besides, in series [10], the pIC50 is under 5.00.

`Cc1cccc(-c2noc(C3CN(S(=O)(=O)c4cccc(C)c4)C3)n2)c1`: in [2], the pEC50 was under 5.00 and the Emax is -4%. Besides, in [10], the pIC50 was 6.19 and the inhibition stood at 76%.

Consider `CC1CCCC(C(=O)N2CC(c3nc(-c4cccc(Cl)c4)no3)C2)C1` (stereo not given), for which, in series [2], the Activity was 34%, the pEC50 is 6.39 and the Emax is 53%. Also, in series [10], the pIC50 was under 5.00.

As for `Cc1cccc(-c2noc(C3CN(C(=O)C4CCCO4)C3)n2)c1` (stereo not given), in series [2], the pEC50 was under 5.00 and the Emax stood at 3%. In series [10], the pIC50 is 5.72 and the inhibition is 79%.

On to `Cc1ccc(S(=O)(=O)N2CC(c3nc(-c4cccc(Cl)c4)no3)C2)cc1`, for which, in series [2], the pEC50 was under 5.00 and the Emax came to 2%. Moreover, in series [10], the pIC50 is 6.04 and the inhibition was found to be 75%.

Turning to `O=C(c1ccc(F)c(F)c1)N1CC(c2nc(-c3cccc(F)c3)no2)C1`, in series [2], the Activity amounted to 50%, the pEC50 was 5.49 and the Emax was 35%. In addition, the pIC50 in [10] is under 5.00.

Turning to `CC1CN(C(=O)N2CC(c3nc(-c4cccc(Cl)c4)no3)C2)CC(C)O1` (stereo not given), in [2], the pEC50 is under 5.00. Further, in series [10], the pIC50 is 6.00 and the inhibition stood at 51%.

For `Cc1cccc(-c2noc(C3CN(C(=O)C4CCCC4)C3)n2)c1`, in [2], the pEC50 is under 5.00 and the Emax is -7%. Further, in series [10], the pIC50 was 5.60 and the inhibition came to 70%.

For the compound `CC1CCCCC1C(=O)N1CC(c2nc(-c3cccc(F)c3)no2)C1` (stereo not given), in [2], the Activity was 48%, the pEC50 is 6.27 and the Emax amounted to 87%. The compound also showed a solubility at 4 h in series [3] of 180 µM (≈ 61.8 µg/mL). Also, in the series with Liver microsomes [4], the CLH amounted to 1.6 L/min. For the same compound, in series [6], the fraction unbound is 0.034. For the same compound, the fraction unbound in series [7] is 0.055. In addition, the pIC50 in series [10] is under 5.00. The compound further returned a CLH with Liver microsomes [9] of 13 mL/min.

For `Cc1cccc(-c2noc(C3CN(C(=O)C4CCC4)C3)n2)c1`, in series [2], the pEC50 was under 5.00 and the Emax is 3%. Moreover, in series [10], the pIC50 was 6.00 and the inhibition came to 77%.

In the case of `O=C(c1ccccc1F)N1CC[C@H]1c1nc(-c2cccc(F)c2)no1`, in [2], the negative-log EC50 (pEC50) was under 5.00 and the Emax came out at 57%. In series [10], the pIC50 is 6.04 and the inhibition is 68%.

Turning to `O=C(C1CCC2(CCC2)CC1)N1CC(c2nc(-c3cccc(Cl)c3)no2)C1`, in [2], the Activity is 24%, the pEC50 was 5.96 and the Emax is 40%. In addition, the pIC50 in [10] was under 5.00.

For `O=C(C1CCC(F)(F)CC1)N1CC(c2nc(-c3cccc(F)c3)no2)C1`, in [2], the pEC50 was 6.28 and the Emax turned out to be 53%. Moreover, in series [10], the pIC50 is under 5.00 and the inhibition was determined as 11%.

Take `Cc1cccc(-c2noc(C3CN(C(=O)c4ccccc4F)C3)n2)c1`: in [2], the pEC50 was under 5.00 and the Emax stood at 5%. In addition, in [10], the pIC50 was 5.85 and the inhibition turned out to be 64%.

With `COC1CCN(C(=O)N2CC(c3nc(-c4cccc(Cl)c4)no3)C2)CC1`, in [2], the pEC50 is under 5.00 and the Emax stood at 11%. The pIC50 in series [10] was under 5.00.

Turning to `Cc1cccc(-c2noc(C3CN(S(=O)(=O)c4ccc(Cl)cc4)C3)n2)c1`, in [2], the pEC50 was under 5.00 and the Emax came to 3%. In [10], the pIC50 is 5.96 and the inhibition is 75%.

`Cc1ccc(C(=O)N2CC(c3nc(-c4cccc(F)c4)no3)C2)cc1`: in series [2], the Activity is 30%, the negative logarithm of the EC50 (pEC50) is 5.17 and the Emax was 27%. Moreover, in series [10], the pIC50 was under 5.00.
